In the array DNA melting data of Ke et al. (doi:10.1101/2024.01.08.574731):

Legend:
[1] = melting temperature; fluorescence melt of hairpins on a sequencing array, two-state fit, raised by 9.35 °C to match UV melts; settings: sodium 0.088 M
Outline: (§1)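 In 50 mM Na-HEPES pH 8.0 containing 25 mM NaCl, hairpins from the library on a sequenced MiSeq flow cell were imaged for Cy3 fluorescence at 2.5 °C steps up to 60 °C, with Cy3 and quencher oligos annealed. After normalisation to pre-quench Cy3 and to control constructs, two-state fits with bootstrapping gave melting temperature and folding enthalpy. Four replicates were combined by inverse-variance weighting, and fitted temperatures were shifted up by 9.35 °C to match UV melts.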

[2] = folding enthalpy; higher = less favourable; fluorescence melt of hairpins on a sequencing array, two-state fit; settings: sodium 0.088 M
Outline: as §1

GTATGAGGAAACTCATGC (.(((((....))))).)
Tm [1]: 44.5 °C | folding enthalpy [2]: -26.4 kcal/mol

GATCACTGGAGTGATC ((((((....))))))
Tm [1]: 55.7 °C | folding enthalpy [2]: -48.7 kcal/mol

GTGCTCGAAAGAGGACAC ((((((....)))..)))
Tm [1]: 49.8 °C | folding enthalpy [2]: -15.6 kcal/mol

GATCAAGTTGTTGATC ((((((....))))))
Tm [1]: 45.1 °C | folding enthalpy [2]: -36.6 kcal/mol

GCGCACGGAAACATGCGC (((((.(....).)))))
Tm [1]: 59 °C | folding enthalpy [2]: -37.5 kcal/mol

GATCTGGCCTCAGATC ((((((....))))))
Tm [1]: 51.7 °C | folding enthalpy [2]: -41.7 kcal/mol

GCGAGGCGAAAGCTTAGC ((.(.((....)).).))
Tm [1]: 56.9 °C | folding enthalpy [2]: -16.7 kcal/mol

GCCAAGGCGAAAGCCGGC (((..(((....))))))
Tm [1]: 65.8 °C | folding enthalpy [2]: -15.7 kcal/mol

GTTTTACGAAAGTATAAC (((.(((....))).)))
Tm [1]: 37.5 °C | folding enthalpy [2]: -23.9 kcal/mol

GTGTCGGGAAACTGACAC (((((.(....).)))))
Tm [1]: 55 °C | folding enthalpy [2]: -41.6 kcal/mol

GGCAGCGAAAGCTCGCC ((((((....))).)))
Tm [1]: 61.4 °C | folding enthalpy [2]: -22.5 kcal/mol

GGATCCGAAAGGATTTCC ((((((....)))..)))
Tm [1]: 37.4 °C | folding enthalpy [2]: -13.7 kcal/mol

GCCATGCGAAAGCAAGGC (((.(((....))).)))
Tm [1]: 60.5 °C | folding enthalpy [2]: -42.6 kcal/mol

GGCCTACGAAAGTACGCC (((.(((....))).)))
Tm [1]: 47.4 °C | folding enthalpy [2]: -26.4 kcal/mol

GGAGTTACGAAAGTATCC (((..(((....))))))
Tm [1]: 26.1 °C | folding enthalpy [2]: -9.09 kcal/mol

GAGTACGAAAGTAATCTC ((((((....)))..)))
Tm [1]: 42.5 °C | folding enthalpy [2]: -27.2 kcal/mol

GAGGCAGGAAACTACCTC ((((.((....)).))))
Tm [1]: 40.3 °C | folding enthalpy [2]: -26.9 kcal/mol

GATTTCACGAAAGTGATC (((..(((....))))))
Tm [1]: 23.4 °C | folding enthalpy [2]: -9.78 kcal/mol

GTATTGCGAAAGCATAC (((.(((....))))))
Tm [1]: 45 °C | folding enthalpy [2]: -12.2 kcal/mol

GATACAGGAAACTGTACC (.(((((....))))).)
Tm [1]: 31.1 °C | folding enthalpy [2]: -15.4 kcal/mol

GCACTCGAAAGAGCCTGC ((((((....)))..)))
Tm [1]: 27.8 °C | folding enthalpy [2]: -12.9 kcal/mol

GCCCTGCGAAAGCCGGGC ((((.((....)).))))
Tm [1]: 69 °C | folding enthalpy [2]: -32.9 kcal/mol

GCTCCTGAAAAGGAGC ((((((....))))))
Tm [1]: 68.5 °C | folding enthalpy [2]: -42.6 kcal/mol

GCTAATCGAAAGATCAGC (((.(((....))).)))
Tm [1]: 41.2 °C | folding enthalpy [2]: -29.4 kcal/mol

GATCGTCCCGACGATC ((((((....))))))
Tm [1]: 59.8 °C | folding enthalpy [2]: -43.2 kcal/mol

GCGCTTCGAAAGAAACGC (((.(((....))).)))
Tm [1]: 54.5 °C | folding enthalpy [2]: -38.8 kcal/mol

CGATCGGAAACGATTTCG ((((((....)))..)))
Tm [1]: 30.2 °C | folding enthalpy [2]: -20.4 kcal/mol

GATCTGAGTCAGATC ((((((...))))))
Tm [1]: 47.5 °C | folding enthalpy [2]: -36.5 kcal/mol

GGTTGCGGAAACGCGACC (((.(((....))).)))
Tm [1]: 65.8 °C | folding enthalpy [2]: -37.7 kcal/mol

GAGCCTGGAAACGGGTTC ((.((.(....).)).))
Tm [1]: 36.4 °C | folding enthalpy [2]: -27.5 kcal/mol

GAGGTCGGAAACGACTTC ((.((((....)))).))
Tm [1]: 48.6 °C | folding enthalpy [2]: -20.9 kcal/mol

GATCTCAATAGAGATC ((((((....))))))
Tm [1]: 53.3 °C | folding enthalpy [2]: -38.5 kcal/mol

GATTACACGAAAGTGATC (((..(((....))))))
Tm [1]: 26.4 °C | folding enthalpy [2]: -9.64 kcal/mol

GCGACCGGAAACGACCGC (((..((....))..)))
Tm [1]: 41.8 °C | folding enthalpy [2]: -27.4 kcal/mol

GATCGTGATCACGATC ((((((....))))))
Tm [1]: 58.2 °C | folding enthalpy [2]: -53 kcal/mol

GAGCTGGCGAAAGCCCTC (((..(((....))))))
Tm [1]: 36.6 °C | folding enthalpy [2]: -5.81 kcal/mol

GACAGCGAAAGCTAGTC ((((((....))).)))
Tm [1]: 51.2 °C | folding enthalpy [2]: -22.6 kcal/mol

GGCGAAGGAAACTCCGCC ((((.((....)).))))
Tm [1]: 51.1 °C | folding enthalpy [2]: -34.4 kcal/mol

GGTTTCGAAAGAATAACC ((((((....)))..)))
Tm [1]: 31.5 °C | folding enthalpy [2]: -20.1 kcal/mol

AAACAGAAATGTTT (((((....)))))
Tm [1]: 25.3 °C | folding enthalpy [2]: -11.4 kcal/mol

GCGCTTTCGAAAGAACGC (((..(((....))))))
Tm [1]: 40.1 °C | folding enthalpy [2]: -34.8 kcal/mol

GTCAACGCGAAAGCGGAC (((..(((....))))))
Tm [1]: 42 °C | folding enthalpy [2]: -15.3 kcal/mol

GGGTACGAAAGTAACCCC ((((((....)))..)))
Tm [1]: 54.2 °C | folding enthalpy [2]: -21.9 kcal/mol

GGCAGACGAAAGTCCGCC (((.(((....))).)))
Tm [1]: 60.2 °C | folding enthalpy [2]: -39.2 kcal/mol

GATCTAGTTTAGATC ((((((...))))))
Tm [1]: 40.7 °C | folding enthalpy [2]: -30.3 kcal/mol

GACTAAGGAAACTTGGTC (((.(((....))).)))
Tm [1]: 39.3 °C | folding enthalpy [2]: -30.1 kcal/mol

GATCTGCTACAGATC ((((((...))))))
Tm [1]: 49.6 °C | folding enthalpy [2]: -29.6 kcal/mol

GCTTTGTCGAAAGACAGC (((..(((....))))))
Tm [1]: 35.3 °C | folding enthalpy [2]: -12 kcal/mol

GTTGATCGAAAGATAAC (((.(((....))))))
Tm [1]: 28.9 °C | folding enthalpy [2]: -13.3 kcal/mol

GGTGCAGCGAAAGCTACC (((..(((....))))))
Tm [1]: 39.1 °C | folding enthalpy [2]: -13.6 kcal/mol

GTGAGTGGAAACGTTCAC ((((..(....)..))))
Tm [1]: 28.4 °C | folding enthalpy [2]: -11.2 kcal/mol

GGTAGAGAAATCTACC ((((((....))))))
Tm [1]: 49.2 °C | folding enthalpy [2]: -25.2 kcal/mol

GCGATAGGAAACCATCGC (((((.(....).)))))
Tm [1]: 50.1 °C | folding enthalpy [2]: -34.5 kcal/mol

GCAGGGCGAAAGCCGAGC ((..(((....)))..))
Tm [1]: 50.1 °C | folding enthalpy [2]: -14.9 kcal/mol

CTTTCGAAAGAAAG (((((....)))))
Tm [1]: 47.3 °C | folding enthalpy [2]: -19.3 kcal/mol

GAGCGACCGAAAGGTCTC (((..(((....))))))
Tm [1]: 33.1 °C | folding enthalpy [2]: -10.2 kcal/mol

GGAATGCCGAAAGGCTCC (((..(((....))))))
Tm [1]: 34.5 °C | folding enthalpy [2]: -10.2 kcal/mol

GCTCTTTCGAAAGAAAGC (((..(((....))))))
Tm [1]: 32.5 °C | folding enthalpy [2]: -13.4 kcal/mol

GGTACAGAAATGTACC ((((((....))))))
Tm [1]: 53 °C | folding enthalpy [2]: -38 kcal/mol

GATCTAGCATAGATC ((((((...))))))
Tm [1]: 50.8 °C | folding enthalpy [2]: -36.5 kcal/mol

GTTGATGCGAAAGCAAAC (((..(((....))))))
Tm [1]: 37.1 °C | folding enthalpy [2]: -13.8 kcal/mol

GATCAACAATTGATC ((((((...))))))
Tm [1]: 33.4 °C | folding enthalpy [2]: -21.6 kcal/mol

GGGCTGACGAAAGTCCCC (((..(((....))))))
Tm [1]: 42.8 °C | folding enthalpy [2]: -18.1 kcal/mol

GAACATGGAAACATGTCC (.(((((....))))).)
Tm [1]: 35.8 °C | folding enthalpy [2]: -15.4 kcal/mol

GGATGCGAAAGCACCTCC ((((((....)))..)))
Tm [1]: 54.6 °C | folding enthalpy [2]: -14.4 kcal/mol

GGTGAAGGAAACTTTGCC ((..(((....)))..))
Tm [1]: 34.6 °C | folding enthalpy [2]: -25.4 kcal/mol

GATCAGATACCTGATC ((((((....))))))
Tm [1]: 48 °C | folding enthalpy [2]: -36.7 kcal/mol

GATTAGGCGAAAGCCATC (((..(((....))))))
Tm [1]: 23.4 °C | folding enthalpy [2]: -8.82 kcal/mol

GCGAAGTTCGC ((((...))))
Tm [1]: 46.4 °C | folding enthalpy [2]: -17 kcal/mol

CGTCTACGGAAACGTACG (((..(((....))))))
Tm [1]: 31.5 °C | folding enthalpy [2]: -11.6 kcal/mol

GTCACAGCGAAAGCTGAC (((..(((....))))))
Tm [1]: 34.2 °C | folding enthalpy [2]: -10.4 kcal/mol

GCTTTAGCGAAAGCTAGC (((..(((....))))))
Tm [1]: 42.3 °C | folding enthalpy [2]: -8.44 kcal/mol

GCCTCTGGAAACAGGGGC (((.(((....))).)))
Tm [1]: 57.4 °C | folding enthalpy [2]: -45.3 kcal/mol

GTCCTCGCGAAAGCGGAC (((..(((....))))))
Tm [1]: 43.7 °C | folding enthalpy [2]: -12.7 kcal/mol

GTTCGGCGAAAGCCAAC (((.(((....))))))
Tm [1]: 42.9 °C | folding enthalpy [2]: -12.3 kcal/mol

GCCCATGGAAACATAGGC (((.(((....))).)))
Tm [1]: 38.3 °C | folding enthalpy [2]: -28.1 kcal/mol

GTAGGCGGAAACACCTAC (((((.(....).)))))
Tm [1]: 44.5 °C | folding enthalpy [2]: -25.8 kcal/mol

GATCAACAAGTTGATC ((((((....))))))
Tm [1]: 51.8 °C | folding enthalpy [2]: -34.2 kcal/mol

CGATCGGAAACGAGATCG ((((((....)))..)))
Tm [1]: 42.5 °C | folding enthalpy [2]: -28.4 kcal/mol

GTTGCGCGAAAGCGGAAC (((.(((....))).)))
Tm [1]: 67.6 °C | folding enthalpy [2]: -30.9 kcal/mol

GTCGACGAAAGTCACGAC ((((((....)))..)))
Tm [1]: 45.4 °C | folding enthalpy [2]: -18.6 kcal/mol

GATCGTTATCACGATC ((((((....))))))
Tm [1]: 52.7 °C | folding enthalpy [2]: -42 kcal/mol

GATCTGGGGACAGATC ((((((....))))))
Tm [1]: 54.3 °C | folding enthalpy [2]: -31.4 kcal/mol

CGCGGACAGCTCCGCG ((((((....))))))
Tm [1]: 68.2 °C | folding enthalpy [2]: -30.1 kcal/mol

GCGTCAGGAAACTGGTGC ((..(((....)))..))
Tm [1]: 41.6 °C | folding enthalpy [2]: -27.1 kcal/mol

GGAGTTGGAAACAGCTTC (.((.((....)).)).)
Tm [1]: 37.1 °C | folding enthalpy [2]: -37 kcal/mol

GTTGTCGAAAGACATAAC ((((((....)))..)))
Tm [1]: 32.6 °C | folding enthalpy [2]: -13.3 kcal/mol

GCGATCTCTCGC ((((....))))
Tm [1]: 47.9 °C | folding enthalpy [2]: -31.1 kcal/mol

GCAGTGCGAAAGCGTTGC (((..((....))..)))
Tm [1]: 56.2 °C | folding enthalpy [2]: -17.7 kcal/mol

GCTTGCGAAAGCAGAGC ((((((....))).)))
Tm [1]: 52.7 °C | folding enthalpy [2]: -18.6 kcal/mol

GCGTGTGCGAAAGCACGC (((..(((....))))))
Tm [1]: 57.5 °C | folding enthalpy [2]: -9.9 kcal/mol

GCGGGCTCCCGC ((((....))))
Tm [1]: 66 °C | folding enthalpy [2]: -23.8 kcal/mol
